Bioassay records as filed in PubChem.
Rows were chosen to be rich in hits. Some 2.3% of all compounds tested hit in one or more screens of this group.
TRPC6 activator: mouse TRPC6 channel activators, primary screen, cell-based, HEK293, membrane potential dye | Short transient receptor potential channel 6 (Mus musculus), Q61143 | HEK293-TRPC6 membrane potential dye fluorescence; stronger effect = higher value | B-score at 10 µM | hit rate 0.13% among 310,000 | AID 2550, 2010;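 active = B-score of the integrated fluorescence ratio above library mean plus 3 SD, and starting fluorescence ratio within library mean plus 5 SD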;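 also: higher score means more depolarization so channel activation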
TRPC4 PAM: positive allosteric modulators of TRPC4, primary screen, cell-based, mouse TRPC4beta, HEK293 mu-opioid, Fluo-4 calcium; Short transient receptor potential channel 4 (Mus musculus), Q9QUQ5; DAMGO EC20, Fluo-4 Ca2+ flux; stronger effect = higher value; B-score at 10 µM; hit rate 0.42% among 310,000; AID 2227, 2009;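 active = B-score of calcium response area above 5 SD of library B-scores, with initial fluorescence ratio within 5 SD of library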;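 also: B-score of integrated fluorescence ratio over time as area under calcium response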
Target sequence (Q9QUQ5 whole entry, looked up): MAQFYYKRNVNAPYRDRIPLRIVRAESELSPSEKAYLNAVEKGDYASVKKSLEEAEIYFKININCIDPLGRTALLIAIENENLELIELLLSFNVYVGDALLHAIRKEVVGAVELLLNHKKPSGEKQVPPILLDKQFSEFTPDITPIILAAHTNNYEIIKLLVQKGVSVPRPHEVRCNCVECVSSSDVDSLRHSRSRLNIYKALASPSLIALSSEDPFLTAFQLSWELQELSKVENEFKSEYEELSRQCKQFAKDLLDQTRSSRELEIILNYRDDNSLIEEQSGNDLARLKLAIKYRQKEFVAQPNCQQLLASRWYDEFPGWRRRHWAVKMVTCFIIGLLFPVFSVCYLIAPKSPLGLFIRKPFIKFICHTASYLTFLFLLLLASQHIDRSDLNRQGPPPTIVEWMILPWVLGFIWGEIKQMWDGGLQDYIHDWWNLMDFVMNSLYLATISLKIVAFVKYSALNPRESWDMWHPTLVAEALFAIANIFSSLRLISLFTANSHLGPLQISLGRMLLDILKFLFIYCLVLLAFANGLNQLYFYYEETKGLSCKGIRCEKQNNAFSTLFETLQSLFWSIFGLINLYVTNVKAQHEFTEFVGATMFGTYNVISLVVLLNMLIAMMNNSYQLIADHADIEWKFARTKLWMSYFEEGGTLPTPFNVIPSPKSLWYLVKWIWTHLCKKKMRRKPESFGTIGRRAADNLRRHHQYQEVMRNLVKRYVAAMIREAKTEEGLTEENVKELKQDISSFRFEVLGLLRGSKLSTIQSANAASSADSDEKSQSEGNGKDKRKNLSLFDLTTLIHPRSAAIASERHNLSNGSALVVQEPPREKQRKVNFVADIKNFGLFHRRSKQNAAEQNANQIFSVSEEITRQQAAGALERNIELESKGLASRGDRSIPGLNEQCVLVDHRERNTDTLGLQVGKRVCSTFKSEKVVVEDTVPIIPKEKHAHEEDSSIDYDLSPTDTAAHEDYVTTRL
TRPC4 inh: inhibitors of mouse TRPC4 channel, primary screen, Fluo4 calcium, HEK293 TRPC4beta/mu-opioid cells; DAMGO-evoked Fluo4 calcium flux; stronger effect = lower value; B-score at 10 µM; hit rate 0.39% among 300,000; AID 2247, 2010;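 active = B-score over 3 SD under the library average, no early fluorescence shift, positive overall ratio signal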
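Material: HEK293 cells with stable TRPC4beta plus mu-opioid receptor expression / Probe or stimulus: DAMGO in two steps, submaximal then maximal / Compound: single concentration per test compound / Technique: kinetic Fluo4 fluorescence imaging of calcium influx / Read-out: per-well B score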
TRPC4 act: activators of mouse TRPC4 channel, primary screen, Fluo4 calcium, HEK293 TRPC4beta/mu-opioid cells; Short transient receptor potential channel 4 (Mus musculus), Q9QUQ5; Fluo4 calcium fluorescence; stronger effect = higher value; B-score at 10 µM; hit rate 0.49% among 310,000;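 active = B-score above 5 SD of library B-scores, and initial fluorescence ratio not above library mean plus 5 SD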;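 also: positive B-score marks a calcium rise read as TRPC4 activation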
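Assay system: HEK293 cells stably co-expressing mouse TRPC4beta and mu-opioid receptor / Timing: Fluo4 dye loading 45 min at room temperature, 110 s recording / Signal: Fluo4 calcium-sensitive dye fluorescence, kinetic, 1 Hz baseline / Read-out: integrated baseline-normalised fluorescence ratio, converted to per-well B score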
TRPC6 inh: mouse TRPC6 channel inhibitors, primary screen, cell-based, HEK293, membrane potential dye | B-score at 10 µM | hit rate 1.1% among 310,000 | Short transient receptor potential channel 6 (Mus musculus), Q61143 | ACh-evoked depolarization; stronger effect = lower value;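 active = B-score under library mean minus 3 SD, initial fluorescence not abnormally high, positive integrated signal ratio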;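 also: B-score derived from integrated fluorescence ratio over the kinetic read; more negative B-score means stronger inhibition of depolarization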
TRPC4 spec 2: second selectivity test of TRPC6 inhibitors: effect on mouse TRPC4; shares compounds with TRPC6 inh; HEK293 TRPC4/MOR, membrane potential dye fluorescence; channel activated by saturating DAMGO dose; inhibition, % at 10 µM; hit rate 42% among 920; AID 2776;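 active = compounds whose fluorescence signal differed from control wells by over 3 SD, either direction, in both duplicate plates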
TRPC4 spec: mouse TRPC4 modulation by TRPC6 hits, confirmation, selectivity assay for TRPC6 inhibitor project, cell-based, HEK293 TRPC4/mu-opioid, membrane potential dye; AID 2777, 2010; membrane potential fluorescence; shares compounds with TRPC6 inh; activity change, negative = inhibition, % at 10 µM; hit rate 61% among 920;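 active = rise or fall in signal beyond 3 SD of buffer-only wells in both replicate plates, either sign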;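 also: integrated kinetic ratio of fluorescence range over baseline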
HEK293 MPD ctr 2-1: nonspecific membrane potential effects, parental HEK293, confirmation, counter-screen for TRPC6 inhibitor project, cell-based, second counter screen | parental HEK293 membrane potential dye fluorescence; maximal acetylcholine challenge after compound addition | shares compounds with TRPC6 inh | hit rate 31% among 920 | signal change vs control, % at 10 µM | AID 2779, 2010;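 active = membrane potential signal moving either way by over 3 SD of the maximum-effect control, in both duplicate plates, meaning non-specific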
HEK293 MPD ctr-1: membrane potential modulation in parental HEK293, confirmation, counter-screen for TRPC6 inhibitor project, cell-based | membrane potential signal change, % at 10 µM | AID 2780, 2010 | parental HEK293 membrane potential dye fluorescence | hit rate 60% among 920 | shares compounds with TRPC6 inh;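 active = membrane potential signal shifting up or down by more than 3 SD of buffer-only wells, on both duplicate plates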
HEK293 MPD ctr-2: parental HEK293 membrane potential modulation, confirmation, counter-screen for TRPC6 modulator project, cell-based; membrane potential signal change, % at 10 µM; membrane potential dye fluorescence; AID 488924, 2010; shares compounds with TRPC6 inh; hit rate 51% among 2,400;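 active = membrane potential signal moves up or down beyond 5 SD from buffer-only wells, on both duplicate plates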
HEK293 MPD ctr 2-2: second counter-screen for TRPC6 modulators: effect in parental HEK293 cells; inhibition, % at 10 µM; membrane potential dye fluorescence; after compound, maximal acetylcholine stimulation; hit rate 14% among 2,400; shares compounds with TRPC6 inh;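 active = membrane potential signal drops by more than 5 SD from the mean control signal, in both duplicate plates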;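 also: plate controls were acetylcholine ECmax control wells for no effect and buffer only wells for full effect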
TRPC4 ctr mod: TRPC4 modulation by TRPC6 hit compounds, confirmation, selectivity assay for TRPC6 modulator project, cell-based, HEK293 TRPC4/mu-opioid, membrane potential dye, mouse. percent change from control (negative = decrease, positive = increase), % at 10 µM. membrane potential fluorescence. AID 488927, 2010. hit rate 69% among 2,400. shares compounds with TRPC6 inh;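 active = membrane potential signal moved up or down beyond 5 SD of buffer control wells, in both duplicate plates, actives on both sides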;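 also: plate controls were assay buffer wells for no effect and DAMGO maximal-effect wells for full effect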
TRPC4/MOR inh 2: second check of whether TRPC6 modulators also affect mouse TRPC4. shares compounds with TRPC6 inh. HEK293 TRPC4/mu-opioid, membrane potential dye fluorescence; stimulated with maximal-effect DAMGO. inhibition, % at 10 µM. hit rate 55% among 2,400;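 active = drop in membrane potential signal beyond 5 SD of the control wells in both duplicate plates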;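 also: TRPC4 counter screen for TRPC6 hits run under conditions tuned for TRPC6 not TRPC4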
TRPC6 inh conf: mouse TRPC6 channel inhibitors, confirmation, HEK293 cells, membrane potential dye, duplicate; shares compounds with TRPC6 inh; ACh-evoked depolarization; inhibition, % at 10 µM; hit rate 43% among 3,300; AID 488960, 2010;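 active = fluorescence ratio falls more than 5 SD below the full-stimulation control mean, in both duplicate runs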;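 also: integrated fluorescence ratio of peak minus minimum over baseline after agonist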
TRPC6 act confirm: mouse TRPC6 channel activators, confirmation, HEK293 cells, membrane potential dye, duplicate | HEK293-TRPC6 membrane potential dye fluorescence, FDSS | activation, % at 10 µM | hit rate 11% among 2,800 | AID 488961, 2010 | shares compounds with TRPC6 inh;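 active = ratio signal rise beyond 5 SD above unstimulated control wells' mean, seen in both duplicate runs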;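 also: plate controls were buffer EC0 wells for no effect and acetylcholine ECmax response for full effect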
Starred values were filed as active, the others as inactive; i = inactive; x = no result shown; + = active, no number.

SMILES | TRPC6 activator | TRPC4 PAM | TRPC4 inh | TRPC4 act | TRPC6 inh | HEK293 MPD ctr-2 | HEK293 MPD ctr 2-2 | TRPC4 ctr mod | TRPC4/MOR inh 2 | TRPC6 inh conf | TRPC6 act confirm | others
Cc1ccccc1OCCCCN1CCCCC1 | i | i | i | i | i | x | x | x | x | x | x
CCOC(=O)c1cn(C2CC2)c2c(F)c(NCCCN(C)C)c(F)cc2c1=O | i | i | i | i | -7.4* | x | x | x | x | 67%* | i | TRPC4 spec 2=i;TRPC4 spec=-23%*;HEK293 MPD ctr 2-1=0.0%*;HEK293 MPD ctr-1=-436%*
O=C(c1cccc(C(F)(F)F)c1)C1CCCN(Cc2ccc(OCCO)cc2)C1 (centres undefined) | i | i | i | i | i | x | x | x | x | x | x
Cc1ccc2nc3c(cc(C(=O)NC4CCCCC4)c(=N)n3C3CCCCC3)c(=O)n2c1 | i | i | i | i | -7.8* | -132%* | i | -31%* | 43%* | 36%* | i
Cc1c2c(n3c(nc4ccccc43)c1C#N)N(CCN(C)C)CC2 | i | i | i | i | -11* | -324%* | 95%* | -60%* | 71%* | 70%* | i
CCN(Cc1ccccc1)S(=O)(=O)c1ccc(C(=O)N(CCCN(C)C)c2nc3cc4c(cc3s2)OCCO4)cc1 | i | i | i | i | i | x | x | x | x | x | x
Cc1c(CCCN)c2ccccc2n1Cc1ccccc1 | i | i | i | i | -7.3* | x | x | x | x | i | i | TRPC4 spec 2=55%*;TRPC4 spec=i;HEK293 MPD ctr 2-1=i;HEK293 MPD ctr-1=-196%*
Cc1nn(-c2ccccc2)c(N2CCCC2)c1/C=N/Nc1ccc(S(N)(=O)=O)cc1[N+](=O)[O-] | i | i | i | i | -5.5* | i | i | -10%* | 54%* | i | i
N=c1c(C(=O)NCC2CCCO2)cc2c(=O)n3ccccc3nc2n1Cc1ccccc1 (centres undefined) | i | i | i | i | -7.4* | -125%* | 78%* | -28%* | 38%* | 45%* | i
COc1ccc(NC(=O)CN(C)C(=O)c2cc(C)on2)cc1 | i | i | i | i | -5.7* | i | i | i | i | i | i
Cn1c(CNC(=O)CNC(=O)Cc2ccc(Cl)cc2)cc(=O)n(C)c1=O | i | i | i | i | i | x | x | x | x | x | x
COc1ccc(CCNCC(O)COc2cccc(Br)c2)cc1OC (centres undefined) | i | i | i | i | i | x | x | x | x | x | x
CCCCCCc1ccc(N2C[C@H](Cc3ccccc3)[C@@H](CC(=O)NCc3ccc(OC)cc3)C2=O)cc1 | i | i | i | i | i | x | x | x | x | x | x
Oc1[nH]c2ccccc2c1N=NC(=S)NCC1CCCO1 (centres undefined) | i | i | i | i | i | x | x | x | x | x | x
CCN(CC)C(=O)COCc1cc(-c2ccc3c(c2)OCO3)on1 | i | i | i | i | -7* | x | x | x | x | i | i | TRPC4 spec 2=i;TRPC4 spec=i;HEK293 MPD ctr 2-1=i;HEK293 MPD ctr-1=i
COc1cccc(Nc2nc(NCC3CCCO3)c3ccccc3n2)c1 (centres undefined) | i | i | i | i | -11* | i | i | -22%* | 74%* | 58%* | i
COc1ccccc1CCNC(=O)C1CCC(=O)N(C2CCCCCC2)C1 (centres undefined) | i | i | i | i | i | x | x | x | x | x | x
CNCCCOc1cccc(Oc2ccccc2)c1 | i | 10* | i | i | -5.1* | 100%* | i | 12%* | 35%* | 52%* | i
CN1CCCC(OC(=O)c2ccc(S(=O)(=O)N(C)C)cc2)C1 (centres undefined) | i | i | i | i | i | x | x | x | x | x | x
CCN(CC)c1ccc(C2Nc3cccc4cccc(c34)N2)cc1 | i | i | i | i | -5.5* | i | i | i | i | i | i
Cc1ccc(/C(C#N)=C\c2ccc(N3CCOCC3)o2)cc1 | 27* | i | i | i | i | 420%* | i | 98%* | i | i | 115%*
Cc1cc(C)nc(NC(N)=NCCc2c[nH]c3ccccc23)n1 | i | i | i | i | -5* | -222%* | i | -42%* | 46%* | 54%* | i
COc1ccccc1NC(=O)N1CCN(C(=O)c2ccco2)CC1 | i | i | i | i | i | x | x | x | x | x | x
O=[N+]([O-])C1=CC=C2C(=NC3(CCCCC3)N2O)C1=NC1CCCCC1 | i | i | i | i | i | x | x | x | x | x | x
COc1ccccc1NC(=O)Nc1nc(CC(=O)N2CCN(c3ccc(F)cc3)CC2)cs1 | i | i | i | i | i | x | x | x | x | x | x
